# High-throughput results as filed in PubChem BioAssay.
# EWS-Fli block: EWS/Fli transcriptional activity inhibition; A673 NR0B1-luciferase reporter, viability-normalised; inhibition, % at 12.6 µM; actives 0.67% (n = 350,000); AID 651661;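 active means mean inhibition of at least 50% after viability correction, with every replicate also passing that limit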;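 further: firefly luciferase signal divided by Alamar Blue viability fluorescence both relative to DMSO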
# Ecoli rRNA inh: inhibitors of bacterial rRNA selective over humanized ribosomes; E. coli WT GFP vs humanized-ribosome RFP mutants, fluorescence, 24 h; hits give low values; DMSO median 0, no signal -100; GFP signal change (wild-type ribosome), % (no concentration beside the values); actives 1.6% (n = 350,000); AID 720706;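 active means significant combined selectivity score with lowered wild-type GFP, culture density cut under 30%, mutant RFP and density less affected; inactive means any of these conditions unmet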
# E-sel inducer: E-selectin induction on HUVECs; actives 0.37% (n = 260,000); HUVEC E-selectin immunofluorescence imaging; normalized: neutral wells 0, TNF-alpha wells 100; activation, % at 7.58 µM;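 active means mean E-selectin-positive cell signal at least 10% of the positive control, reached in at least 60% of replicates, without over 20% cell loss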
# Target sequence (P16581 whole entry, looked up): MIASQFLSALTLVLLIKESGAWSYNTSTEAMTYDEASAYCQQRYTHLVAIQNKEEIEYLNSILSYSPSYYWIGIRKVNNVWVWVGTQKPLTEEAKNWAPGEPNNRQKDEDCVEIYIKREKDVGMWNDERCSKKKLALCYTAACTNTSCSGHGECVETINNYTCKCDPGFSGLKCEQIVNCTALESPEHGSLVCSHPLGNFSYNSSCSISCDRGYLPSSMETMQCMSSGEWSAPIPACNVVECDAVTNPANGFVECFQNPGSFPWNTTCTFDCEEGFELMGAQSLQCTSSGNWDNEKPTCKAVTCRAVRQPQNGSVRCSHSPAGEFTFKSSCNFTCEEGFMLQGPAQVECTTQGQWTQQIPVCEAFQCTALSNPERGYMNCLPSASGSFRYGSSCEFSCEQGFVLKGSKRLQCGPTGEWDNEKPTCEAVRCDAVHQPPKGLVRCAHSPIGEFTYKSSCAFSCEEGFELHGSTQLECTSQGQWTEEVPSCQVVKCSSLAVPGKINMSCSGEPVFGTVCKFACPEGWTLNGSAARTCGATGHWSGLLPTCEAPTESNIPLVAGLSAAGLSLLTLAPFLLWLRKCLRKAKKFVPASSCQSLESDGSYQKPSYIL
#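 Test system: HUVEC; input: 3,000 HUVEC/well; measured by: immunofluorescence imaging; read-out: % PE-positive cells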
# LGR2 inh: blocks bursicon-induced cAMP signaling via Drosophila LGR2; HEK293 LGR2, CRE-luciferase, bursicon-stimulated, 4 h; inhibition, % at 9.99 µM; actives 0.35% (n = 380,000);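 active means drop in luminescence signal, shown as inhibition above about 50% in the replicate tests, limit read from the data, passing the limit was not always enough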;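 further: agonist challenge used bursicon conditioned medium at about half maximal strength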
# * marks the source's active call; other numbers are inactive results; / = no result given; ! = repeats disagree. An excerpt weighted towards active compounds, which were near 2.4% of everything screened.
SMILES,EWS-Fli block,Ecoli rRNA inh,E-sel inducer,LGR2 inh
Cc1ccccc1C(=O)N/N=C/c1ccccn1,-49.9,5.2,-1.4,57.4*
N#CC(Sc1ccccn1)c1ccc(Cl)cc1Cl (stereo unspecified),3.2,-20.9*,/,-7.5
CSc1ccccc1NC(=O)CN(C)CC(=O)NCC(=O)Nc1ccc(F)cc1,1.2,3.3,/,0.1
O=C(O)C/C(=C\c1ccc(N2CCOCC2)c([N+](=O)[O-])c1)c1nc2ccccc2s1,-15.0,-25.1*,1.2,-24.1
C[C@H](CO)N1C[C@H](C)[C@H](CN(C)C(=O)Nc2ccccc2)Oc2c(NS(=O)(=O)c3cccs3)cccc2C1=O,-2.2,-4.2,50.1*,-5.1
CCOC(=O)c1[nH]c2c(c1C)C(=O)CC(c1ccc(F)cc1)C2 (stereo unspecified),63.2*,17.2,0.8,-17.8
C[C@H]1CN([C@@H](C)CO)C(=O)c2cc(NC(=O)Nc3ccc(C(F)(F)F)cc3)ccc2O[C@H]1CN(C)C,8.4,3.0,0.1,10.8
Cc1nc2ccccc2n2c(-c3ccccc3)c3c(=O)n(C)c(=O)n(C)c3c12,/,-34.0*,/,-10.0
COc1ccc(C(=O)N2C[C@@H]3[C@H](c4ccccc42)[C@@H](CO)N3Cc2ccccc2)cc1,5.2,-6.3,-0.3,-9.0
Cc1c(CCC(=O)O)c(=O)oc2c(C)c3occ(-c4ccc(Br)cc4)c3cc12,2.7,-15.7*,/,5.4
COc1ccccc1NC(=O)C1CCCN(c2ncnc3c2nc2n3CCCCC2)C1 (stereo unspecified),11.3,-33.3*,/,3.0
CCNC(=S)NNC(=O)c1c(Cl)c(C)nn1C,/,/,/,-21.0
CC(C)NC(=O)Nc1ccc2c(c1)C(=O)N([C@H](C)CO)C[C@@H](C)[C@@H](CN(C)S(=O)(=O)c1ccc(F)cc1)O2,5.0,-1.3,0.0,-2.2
O=C(/C=C1\NC2(CCCC2)Cc2ccccc21)C(=O)N/N=C/c1ccc(O)c(O)c1,/,-21.3*,1.6,-4.2
Cn1ncc2c(O/N=C(\N)c3ccc(C(F)(F)F)cc3)ncnc21,68.3*,-17.0*,2.5,/
C=CCOC(=O)C1=C[C@@H](c2coc3ccccc3c2=O)C[C@@H](OCc2ccc(CO)cc2)O1,-14.8,-11.8,-0.6,0.0
CCC1NC(=O)c2ccccc2N1c1cccc(Cl)c1 (stereo unspecified),15.5,-45.3*,0.0,23.7
O=C(C[C@@H]1C=C[C@H](NC(=O)Nc2ccc(C(F)(F)F)cc2)[C@@H](CO)O1)NCCN1CCCC1,-4.6,1.2,-0.2,12.9
O=C(CN1C(=O)NC2(CCOc3ccccc32)C1=O)c1ccc(Cl)s1 (stereo unspecified),0.2,-32.1*,/,5.7
COCCNC(=O)C[C@H]1CC[C@@H]2[C@@H](COc3ccc(NC(=O)C4CCCC4)cc3C(=O)N2C)O1,-4.7,-2.2,0.2,-16.6
CCCCc1c(-c2ccccc2OC)ncn1Cc1ccccc1,13.2,-54.7,-0.2,11.1
C[C@H]1CN([C@@H](C)CO)C(=O)c2cc(NS(=O)(=O)c3ccccc3)ccc2O[C@H]1CN(C)C(=O)Nc1cccc2ccccc12,-5.0,1.1,-0.2,-7.1
Cc1nc2ccccc2c(=O)n1NC(=O)COc1ccccc1,-1.8,10.5,/,12.4
O=C1Nc2ccc(F)cc2C12Nc1ccccc1-c1nnc(SCc3ccccc3)nc1O2 (stereo unspecified),0.4,-17.1*,/,-49.6
COC(=O)[C@@H](Cc1c[nH]c2ccccc12)NCc1ccc(B(O)O)cc1,21.0,-11.8,0.1,-17.0
SMILES,EWS-Fli block,Ecoli rRNA inh,E-sel inducer,LGR2 inh
O=C(/C=C/c1ccc(Cl)cc1Cl)N(Cc1ccccc1)C1CCS(=O)(=O)C1 (stereo unspecified),/,/,/,-1.5
COc1ccc(CN(C)C[C@H]2Oc3ccc(NS(=O)(=O)c4ccc(F)cc4)cc3CC(=O)N([C@H](C)CO)C[C@@H]2C)cc1,39.8,-1.9,-0.3,-12.1
CCCC(=O)Nc1ccc2c(c1)C(=O)N(C)C[C@H](OC)[C@H](C)CN(C(=O)CC1CC1)[C@@H](C)CO2,3.8,3.8,0.1,14.6
CN(C)CCCN(C(=O)CCc1ccccc1)c1nc2c(F)cccc2s1,/,/,/,12.6
C[C@@H]1CN([C@@H](C)CO)C(=O)CCCn2cc(nn2)CO[C@@H]1CN(C)C(=O)Nc1ccccc1,-5.6,1.8,0.5,19.0
COc1ccc(NS(=O)(=O)c2nnc(NC(=O)c3ccccc3F)s2)cc1,2.6,-10.4*,-0.1,-0.8
COc1ccc(C(=O)Nc2ccccc2C(=O)O)cc1NC(=O)C(c1ccccc1)c1ccccc1,-9.9,-35.8*,-0.1,-12.9
CC1CCCN(c2nc(N(C)c3ccccc3)nc(N)c2[N+](=O)[O-])C1 (stereo unspecified),6.0,-16.9*,-0.2,-18.7
CCN1C(=O)C(CC(=O)Nc2ccc(OC)cc2)N(Cc2ccco2)C1=S (stereo unspecified),/,/,0.0,-20.6
Cc1cc(C(=O)CCl)c(C)n1CCc1ccccc1,75.2*,10.6,/,7.6
COC(=O)[C@H](Cc1ccccc1)NC(=O)Cn1cnc(C(=O)Nc2ccc(C)c(C)c2)n1,-6.0,3.9,-1.8,-18.4
O=C(CNC(=O)c1ccccc1F)N/N=C/c1cc(Br)ccc1OC(=O)/C=C/c1ccco1,/,/,/,24.9
CCCCNC(=O)N1CCN(c2ccccc2OCC)CC1,-9.2,7.4,87.9*,-6.8
COC(=O)c1cc(C(=O)N2CCN(c3cccc(C)c3C)CC2)cc([N+](=O)[O-])c1,56.1*,-8.1,/,13.6
COc1cc(/C=C2\SC(=S)N(C(Cc3ccccc3)C(=O)O)C2=O)ccc1O (stereo unspecified),-18.3,-53.7,-0.1,-14.1
CCOC(=O)N1CCN=C1SCc1ccc(Cl)c(Cl)c1,0.3,6.8,118.9*,-6.9
C[C@H]1CN([C@@H](C)CO)C(=O)c2cc(NC(=O)CCCCCC(=O)Nc3ccccc3N)ccc2O[C@H]1CN(C)C(=O)Nc1ccc(F)cc1,-6.3,1.6,43.5*,-14.6
COc1ccccc1NCC(O)COc1ccc(C(C)(C)C)cc1 (stereo unspecified),7.8,-38.6*,8.4,0.0
COc1cccc(CC(=O)OCC(=O)Nc2nnc(-c3ccccc3)o2)c1,1.7,-27.3*,0.4,-10.5
COc1ccc(S(=O)(=O)Nc2ccc3c(c2)C(=O)N([C@@H](C)CO)C[C@H](C)[C@@H](CN(C)C(=O)Nc2cccc4ccccc24)O3)cc1,-3.1,-3.2,80.3*,14.2
COc1ccc(/C=C/C(=O)Nc2ccccc2C(=O)O)cc1,-7.1,-35.5*,6.2,58.9*
O=C1Nc2ccccc2C1=Nc1ccc(Cl)cc1,37.0,4.9,-0.1,13.1
CCC(=O)N1CC2(CCN(C(=O)NC(C)C)CC2)c2c(n(C)c3cc(OC)ccc23)[C@@H]1CO,-3.6,-3.3,0.0,-8.5
